Measured values as given in ChEMBL document CHEMBL4376835, “Discovery of Nonpungent Transient Receptor Potential Vanilloid 1 (TRPV1) Agonist as Strong Topical Analgesic” (J Med Chem, 2020).

Assays:
[1] = Genotoxicity in Salmonella typhimurium TA102 incubated for 48 hrs by Ames test; type: toxicity; conditions: salmonella enterica subsp. enterica serovar typhimurium
[2] = Toxicity in Sprague-Dawley rat assessed as pathological problems administered topically daily for 4 weeks; conditions: in vivo, topical_or_ocular, 672 h
Procedure, shortened: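 Rats given daily topical application for 4 weeks, then examined for pathological findings.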

[3] = Toxicity in ICR mouse assessed as ear edema administered topically and measured after 30 mins; conditions: in vivo, topical_or_ocular, 0.5 h
Procedure, shortened: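 Ear swelling test: a solution of the agent was applied to mouse ears, and ear punch biopsies were collected 30 min later and weighed.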

[4] = Genotoxicity in Salmonella typhimurium TA1535 incubated for 48 hrs in presence of rat S9 by Ames test; type: toxicity, subcellular; conditions: salmonella enterica subsp. enterica serovar typhimurium, s9, 48 h

Measured: Activity

CC(C)(C)c1nc(-c2cccc(Cl)c2)c(CNC(=O)Nc2ccc(CO)c(F)c2)s1
Non-Toxic: all assays above
